Assay outcomes (PubChem BioAssay)
This is a sample that favours compounds with a hit; in the whole collection about 6.8% have one here.
HSF-1 act = increases HSF-1 driven luciferase reporter signal. NIH3T3-HGL HSF-1 luciferase reporter, MG132, 8 h; 100% = twice DMSO control signal. activation, % at 9 µM. 300,000 tested, 1.7% active;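 active = mean replicate activation of at least 50% with a set share of replicates each reaching 50%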;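 also: 0% = median of the neutral control wells and 100% = twice that signal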
HCV core dimer = HCV core protein dimerization inhibition; TR-FRET GST/Flag-core106 dimerization, 1536-well; 300,000 tested, 0.33% active; AID 1899; inhibition, % at 5 µM;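 active = inhibition above the mean of all tested compounds plus 3 SD, set per screening campaign, cut at about 45% in these data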
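Assay system: tagged HCV core106 pair (GST and Flag); medium: KF-containing HEPES buffer, pH 7.45, DTT, CHAPS, BSA; also added: Eu donor and XL665 acceptor anti-tag antibodies; dosing: 5 µM single dose; timing: compound-protein-antibody incubation 4 h at 22.5 °C; signal: TR-FRET 671 and 617 nm emission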
ALR H2O2 inh = inhibitors of human sulfhydryl oxidase ALR; 290,000 tested, 3.8% active; P55789; purified ALR, DTT oxidation, H2O2 HRP-luminol luminescence; inhibition, % (no concentration beside the values);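 active = mean replicate inhibition above about 79%, with every replicate also reaching it, limit read from the data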
Target sequence (P55789 whole entry, looked up): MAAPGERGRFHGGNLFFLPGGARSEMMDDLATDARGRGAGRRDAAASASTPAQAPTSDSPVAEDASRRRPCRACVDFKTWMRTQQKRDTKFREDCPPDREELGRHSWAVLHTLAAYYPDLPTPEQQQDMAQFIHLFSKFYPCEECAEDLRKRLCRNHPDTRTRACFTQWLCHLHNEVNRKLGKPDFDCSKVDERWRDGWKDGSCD
HSF1 inhib = HSF1 inhibition; NIH3T3-HGL HSE-luciferase, MG132-induced, luminescence 8 h; stronger effect = lower value; 300,000 tested, 0.77% active; activity change, negative = inhibition, % at 7.5 µM (by protocol); AID 2098;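 active = more than half of replicate wells show activity change below -50%, luminescence cut by over half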;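 also: luciferase reports HSF-1 transcriptional activity via heat shock element; 0% = median of DMSO wells and -100% = zero luminescence signal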
PHOSPHO1 inh = blocks human PHOSPHO1 phosphatase activity. Q8TCT1. recombinant PHOSPHO1, absorbance phosphatase assay. inhibition, % at 13.3 µM. 290,000 tested, 1.1% active; in the data active = inhibition above about 60%
Target sequence (Q8TCT1 whole entry, looked up): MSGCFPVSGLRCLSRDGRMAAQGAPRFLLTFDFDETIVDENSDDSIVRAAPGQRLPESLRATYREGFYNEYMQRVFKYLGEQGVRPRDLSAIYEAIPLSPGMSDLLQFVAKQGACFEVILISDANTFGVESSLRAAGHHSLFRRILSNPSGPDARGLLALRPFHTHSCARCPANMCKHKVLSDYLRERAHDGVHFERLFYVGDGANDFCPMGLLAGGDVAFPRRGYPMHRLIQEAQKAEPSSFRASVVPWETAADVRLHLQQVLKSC
AI-2 QS modul = modulates the Vibrio harveyi AI-2 quorum sensing system; Vibrio harveyi JMH597 AI-2 luminescence/OD600 ratio, 9 h; stronger effect = lower value; strain lacks LuxN and CqsS sensors; 0 = neutral-control median; activity change, % at 7.5 µM; 300,000 tested, 0.4% active; in the data active = activity change below about -75%, passing the limit was not always enough;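 also: luminescence divided by OD600 gain over 9 h not by final OD600 alone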
Starred values were filed as active, the others as inactive; ? = inconclusive; . = no result given.

SMILES | HSF-1 act | HCV core dimer | ALR H2O2 inh | HSF1 inhib | PHOSPHO1 inh | AI-2 QS modul
Cc1nn(C)c(C(=O)Nc2cccc(Nc3ccccc3)c2)c1[N+](=O)[O-] | -3.2 | -4.6 | 97.5* | 8.4 | 12.5 | 17.5
CN(C)c1ccc(/C=C2\CCCc3c2nc2ccccc2c3C(=O)O)cc1 | 23.2 | -11.9 | . | 7.6 | 31.1 | 10.8
COc1ccc(NC(=O)CC2C(=O)N(c3ccc(Cl)cc3)C(=S)N2CCc2ccccn2)cc1 (stereo unspecified) | 39.9 | -1.3 | 98.2* | 16.8 | 6.6 | 10.8
O=C(O)c1ccc2c(c1)C(=O)N(c1ccc(Nc3ccccc3)cc1)C2=O | -0.7 | . | 97.6* | -2.2 | . | 76.2
O=C(CSc1nnc(-c2cccnc2)n1Cc1ccco1)c1ccc2ccccc2c1 | -24.3 | 24.9 | -12.1 | -4.1 | 69.9* | 11.8
Cc1cc(CNC(=O)Cn2nc(C)c([N+](=O)[O-])c2C)c2ccccc2n1 | -13.6 | -0.6 | -22.0 | 1.9 | 16.5 | 18.6
CCN1CCN(c2cc(C)c3cc(NC(=O)c4ccc5c(c4)OCO5)ccc3n2)CC1 | -7.2 | 0.2 | 84.4* | 0.3 | -6.2 | 20.3
Cc1cc(C)nc(N/N=C2/CCSc3ccc(F)cc32)n1 | 18.5 | 2.4 | -13.2 | 5.9 | 27.5 | 12.4
CCOC(=O)C1CCCN(/C=C2\SC(=S)N(CC)C2=O)C1 (stereo unspecified) | 4.7 | -1.0 | -11.0 | 3.8 | 24.0 | 16.9
Cc1ccc(O)c(NC(=O)C2CCCCC2)c1 | 68.4* | 1.7 | 72.9 | 67.9 | 5.5 | 13.9
N/C(=N\OC(=O)CSc1ccccc1)c1ccccn1 | ? | 6.1 | 2.1 | 37.1 | 22.6 | 17.4
Cc1cc(OCC(=O)N(Cc2ccccc2)C2CCS(=O)(=O)C2)ccc1Cl (stereo unspecified) | 8.2 | 9.4 | -27.7 | 4.0 | 42.2 | 8.9
NC(=O)C1=C[C@@H](c2csc3ccccc23)C[C@@H](OCCCCO)O1 | -16.3 | -13.0 | -28.8 | -1.3 | 19.8 | 26.3
COc1ccc(C(=O)NCC(=O)NCc2ccncc2)cc1 | . | . | -2.1 | . | . | .
O=C(CSc1nc2ccccc2c(=O)n1-c1ccc(F)cc1)Nc1ccc(Cl)c(S(=O)(=O)N2CCOCC2)c1 | 4.0 | 21.4 | -6.6 | -2.1 | 9.5 | 11.0
O=C(O)c1ccccc1N/N=C/c1c(Sc2nnnn2-c2ccccc2)nc2ccccn2c1=O | 14.1 | 5.2 | 68.0 | -2.0 | 15.9 | 11.1
CCCC(C)NC(=O)c1ccc2[nH]c3c(c2c1)CC(C)CC3 (stereo unspecified) | . | -1.1 | 12.2 | . | 51.9 | .
Cc1c(C(=O)c2ccc(F)cc2F)c2ccccn2c1CCC#N | 2.7 | -18.1 | . | -6.2 | 8.7 | -7.3
COc1ccc(Nc2nc(-c3cccs3)cs2)c(OC)c1 | 0.0 | -9.5 | 46.9 | -1.6 | 79.9* | 10.4
Cn1cc(CN2CCN(Cc3ccccc3)C(CCO)C2)c(-c2ccccc2)n1 (stereo unspecified) | -3.2 | -2.9 | . | 3.2 | -45.6 | 7.6
O=C1CCN(Cc2ccccc2)S(=O)(=O)c2c(F)cc(F)cc21 | . | . | 0.5 | . | . | .
Cc1ccc2c(CSc3nnnn3C)cc(=O)oc2c1 | 22.5 | -5.9 | 2.7 | 10.5 | 43.7 | 19.7
Cc1cnc(NC(=O)c2ccc(-c3nc4ccccc4s3)o2)s1 | 3.7 | 9.6 | 3.0 | -3.8 | 104.8* | 16.5
O=C(NC1=NCCS1)c1ccccc1Cl | -2.2 | -1.4 | . | -3.7 | . | 10.7
CCCNC(=O)c1onc(CSc2ccc(Cl)cc2)c1C(=O)NCCC(C)C | 27.9 | -4.3 | -10.9 | 3.5 | . | 11.5
SMILES | HSF-1 act | HCV core dimer | ALR H2O2 inh | HSF1 inhib | PHOSPHO1 inh | AI-2 QS modul
NNC(=O)c1ccc(COc2cccc3cccnc23)cc1 | 5.1 | 3.1 | 97.7* | 1.6 | 42.6 | 35.7
Cc1cc2ccccn2c1C(=O)c1ccc(Cl)cc1 | -2.9 | 1.3 | -1.7 | 17.0 | 63.9* | 8.3
Cc1nc(C)c(-c2csc(N)n2)s1 | -3.5 | -3.2 | 90.9* | -10.7 | -5.7 | -0.1
Cc1ccc(S(=O)(=O)N2CCOCC2)cc1NC(=O)COc1cccc(Oc2ccccc2)c1 | -17.8 | 0.9 | 0.5 | 0.8 | . | 12.6
O=C(NCc1ccco1)c1ccc(S(=O)(=O)N2CCOCC2)cc1 | 19.9 | 47.8* | 10.6 | -4.0 | -4.2 | 15.9
O=C(O)c1cc(-c2ccccc2)nc2nc(N3CCCCC3)sc12 | -35.2 | 7.3 | 79.7* | -15.3 | -21.7 | 15.3
c1ccc(COc2cccc(CN3CCc4ccccc4C3)c2)cc1 | 6.5 | -3.6 | -14.5 | -4.8 | 9.2 | 26.0
COCCCNC(=O)c1c[nH]c2ccc(S(=O)(=O)N3CCc4ccccc43)cc2c1=O | 51.0* | 2.0 | -38.1 | 23.2 | -0.7 | 8.3
COc1ccccc1NC(=O)C1CCN(S(=O)(=O)c2cccc3nonc23)CC1 | -5.8 | -15.6 | -10.1 | -3.3 | 32.0 | .
O=C(CN1CCN(Cc2ccc3c(c2)OCO3)CC1)c1c[nH]c2ccccc12 | -1.2 | -6.9 | -3.5 | -1.1 | 84.1* | 7.8
Cc1cc(N2CCOCC2)ccc1/C=C1\SC(=O)N(C(C)C)C1=O | 78.3* | -6.8 | . | 45.2 | 37.9 | -7.9
c1ccc(-c2noc(CN3CCN(c4ccccc4)CC3)n2)cc1 | 2.3 | -8.2 | 82.0* | 1.7 | -3.3 | 17.1
CC1CCCN(C(=O)COC(=O)c2ccc(=O)n(Cc3ccccc3)n2)C1 (stereo unspecified) | 1.6 | 1.2 | 0.9 | -2.2 | . | 22.0
C=C(C)c1cccc(C(C)(C)NC(=O)Nc2ccc(OC)nc2)c1 | 8.9 | -2.3 | -1.0 | 0.7 | 27.0 | 20.3
Cc1nc([N+](=O)[O-])c(Br)n1CC(=O)c1ccc2ccccc2c1 | 159.1* | 23.1 | 20.0 | 117.6 | -3.2 | 2.4
CCS(=O)(=O)N1Cc2ccccc2CC1C(=O)Nc1ccc(F)c(F)c1 (stereo unspecified) | 59.5* | -13.2 | -12.1 | 15.7 | 32.0 | .
CC(=O)NC12CC3CC(C1)CC(C(=O)N(C)CC(=O)Nc1cccc(F)c1)(C3)C2 | . | . | -11.0 | . | . | .
Cc1ccc(NC(=S)NNC(=S)NCc2ccccc2)cc1 | 42.8 | -4.4 | 10.7 | 6.4 | 75.2* | -49.0
COc1cc(C(=O)N/N=C(\C)c2ccc(NC(=O)Cc3ccccc3)cc2)ccc1O | . | . | 95.5* | . | 27.4 | 11.5
Nn1c(SCc2ccccc2)nnc1-c1ccccn1 | 11.4 | 2.9 | -2.4 | 12.6 | 33.1 | -35.1
COc1cc(CN2CCC(CO)(CCOc3ccccc3)CC2)cc(OC)c1OC | -7.9 | -0.2 | -3.2 | -1.1 | 24.8 | 12.7
